Data: ChEMBL document CHEMBL1127326, “Antitumor agents. 148. Synthesis and biological evaluation of novel 4 beta-amino derivatives of etoposide with better pharmacological profiles” (1994)
Where “and” joins values, the source holds several entries; their conditions need not be identical. Equal entries are not always repeated.

Columns and labels:
[1] = system: Nucleic Acid; assay: Percentage inhibition of cellular protein-DNA complex formation; assay type: functional; settings: Homo sapiens
[2] = target: T1, DNA topoisomerase II (Homo sapiens) (UniProt P11388+Q02880); assay: 50% inhibition of human DNA topoisomerase II; assay type: protein assay
[3] = system: Tumor Cell line; assay: Drug concentration required to inhibit total cell growth; assay type: functional, Homo sapiens; settings: read-out: Log TGI (converted)
Procedure, shortened: (§1)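 NCI panel of 54 human tumor lines from eight cancer types, mostly seeded at 20 000 cells/well. Cells were preincubated 24 h without drug, then exposed to five 10-fold dilutions for 48 h, fixed and stained with sulforhodamine B, and read spectrophotometrically. Versus control, GI50 (50% growth inhibition), TGI (0% growth) and LC50 (−50% growth) were calculated; mean graph midpoints average all lines.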

[4] = system: KB; assay: Cytotoxicity against KB cells after a 3 day incubation; assay type: functional, Homo sapiens; settings: read-out: ID50 (the source's name)
Procedure, shortened: (§2)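 KB cells (parental ATCC line and resistant variants) exposed to drug at five concentrations […] for 3 days. ID50 is the concentration giving 50% reduction in cell number, derived from the degree of inhibition at the five concentrations.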

[5] = system: Tumor Cell line; assay: Drug concentration required to cause 50% cell death; assay type: functional, Homo sapiens
Procedure, shortened: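 NCI in vitro panel of 54 human tumor cell lines from eight cancer types, mostly seeded at 20 000 cells/well and preincubated 24 h without drug. Five 10-fold dilutions were then added for a further 48 h. Cells were fixed in situ and stained with sulforhodamine B, and bound dye was read spectrophotometrically. LC50 (−50% growth versus control) was taken from five-point dose-response curves and reported as the log10 mean-graph midpoint across lines.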

[6] = system: Tumor Cell line; assay: 50% of human tumor cell growth; assay type: functional; procedure, shortened: as §1
[7] = target: T1, DNA topoisomerase II (Homo sapiens); assay: inhibition of human DNA topoisomerase II; assay type: protein assay
[8] = system: Tumor Cell line; assay: Drug molar concentration required to inhibit 50% of human tumor cell growth; assay type: functional; procedure, shortened: as §1
[9] = target: T1, DNA topoisomerase II (Homo sapiens); assay: 50% inhibition of human DNA topoisomerase II was measured; assay type: protein assay
[10] = system: KB; assay: 50% reduction in the number of KB ATCC cells; assay type: functional; settings: Homo sapiens, read-out: ID50 (the source's name); procedure, shortened: as §2
[11] = system: KB; assay: 50% reduction in the number of KB V20C resistant variant; assay type: functional, Homo sapiens; settings: read-out: ID50 (the source's name); procedure, shortened: as §2
[12] = system: KB; assay: 50% reduction in the number of KB 7D (topoisomerase II, aMDR) resistant variant; assay type: functional, Homo sapiens; settings: read-out: ID50 (the source's name); procedure, shortened: as §2
[13] = system: Tumor Cell line; assay: Inhibition of human tumor cell growth; assay type: functional; procedure, shortened: as §1
[14] = system: KB; assay: Inhibitory dose value is the concentration which affords 50% reduction in the number of KB ATCC cells; assay type: functional; settings: Homo sapiens, read-out: ID50 (the source's name); procedure, shortened: as §2

**Q.** Which Complex formation [1] does the source give for `COc1cc([C@@H]2c3cc4c(cc3[C@@H](NCCN(C)C)[C@H]3COC(=O)[C@H]23)OCO4)cc(OC)c1O` [listing 1 of 3 here] here?
**A.** 203% and 183%

**Q.** What about the ID50 [2] of the same molecule?
**A.** 25 µM

**Q.** For `COc1cc([C@@H]2c3cc4c(cc3[C@@H](NCCN3CCCCC3)[C@H]3COC(=O)[C@H]23)OCO4)cc(OC)c1O` [listing 1 of 2 here], which TGI [3] is on record?
**A.** 3.31 µM

**Q.** And the IC50 [4]?
**A.** 1.4 µM

**Q.** And the LC50 [5]?
**A.** 30.9 µM

**Q.** What about the GI50 [6] of the same molecule?
**A.** 0.372 µM

**Q.** With `COc1cc([C@@H]2c3cc4c(cc3[C@@H](NCCN3CCCCC3)[C@H]3COC(=O)[C@H]23)OCO4)cc(OC)c1O` [listing 2 of 2 here] as the molecule, how does the Complex formation [1] read?
**A.** 183% and 190%

**Q.** And the ID50 [7]?
**A.** 50 µM and 25 µM

**Q.** With `CCOC(=O)N1CCC(N[C@@H]2c3cc4c(cc3[C@@H](c3cc(OC)c(O)c(OC)c3)[C@H]3C(=O)OC[C@@H]32)OCO4)CC1` [listing 1 of 2 here] as the molecule, how does the TGI ([3]; Homo sapiens, Tumor Cell line) read?
**A.** 7.76 µM

**Q.** What about the IC50 ([4]; Homo sapiens, KB, 72 h) of the same molecule?
**A.** 0.74 µM

**Q.** What about the GI50 ([8]; Homo sapiens, Tumor Cell line) of the same molecule?
**A.** 1.35 µM

**Q.** For `COc1cc([C@@H]2c3cc4c(cc3[C@@H](NCCN(C)C)[C@H]3COC(=O)[C@H]23)OCO4)cc(OC)c1O` [listing 2 of 3 here], which TGI ([3]; Homo sapiens, Tumor Cell line) is on record?
**A.** 2.51 µM

**Q.** And the GI50 ([8]; Homo sapiens, Tumor Cell line)?
**A.** 0.263 µM

**Q.** And the LC50 ([5]; Homo sapiens, Tumor Cell line)?
**A.** 21.9 µM

**Q.** With `CCOC(=O)N1CCC(N[C@@H]2c3cc4c(cc3[C@@H](c3cc(OC)c(O)c(OC)c3)[C@H]3C(=O)OC[C@@H]32)OCO4)CC1` [listing 2 of 2 here] as the molecule, how does the TGI [3] read?
**A.** 8.13 µM

**Q.** What about the IC50 [4] of the same molecule?
**A.** 1.13 µM

**Q.** What about the GI50 [8] of the same molecule?
**A.** 1.78 µM

**Q.** Which results are given for `COc1cc([C@@H]2c3cc4c(cc3[C@@H](NC3CCN(Cc5ccccc5)CC3)[C@H]3COC(=O)[C@H]23)OCO4)cc(OC)c1O` [listing 1 of 2 here]?
**A.** ID50 [9]: 50 µM; ID50 [2]: 100 µM

**Q.** Which IC50 [10] does the source give for `COc1cc([C@@H]2c3cc4c(cc3[C@@H](NCCN(C)C)[C@H]3COC(=O)[C@H]23)OCO4)cc(OC)c1O` [listing 3 of 3 here] here?
**A.** 0.4 µM

**Q.** What about the TGI ([3]; Homo sapiens, Tumor Cell line) of the same molecule?
**A.** 1.48 µM

**Q.** What about the IC50 ([4]; Homo sapiens, KB, 72 h) of the same molecule?
**A.** 0.4 µM

**Q.** What about the GI50 ([8]; Homo sapiens, Tumor Cell line) of the same molecule?
**A.** 0.155 µM

**Q.** What about the IC50 ([11]; Homo sapiens, KB) of the same molecule?
**A.** 0.44 µM

**Q.** And the LC50 ([5]; Homo sapiens, Tumor Cell line)?
**A.** 15.1 µM

**Q.** And the IC50 ([12]; Homo sapiens, KB)?
**A.** 0.68 µM

**Q.** How did the Complex formation [1] turn out when `COc1cc([C@@H]2c3cc4c(cc3[C@@H](O[C@@H]3O[C@@H]5CO[C@@H](C)O[C@H]5[C@H](O)[C@H]3O)[C@H]3COC(=O)[C@H]23)OCO4)cc(OC)c1O` [ETOPOSIDE] was run?
**A.** 100%

**Q.** And the IC50 [10]?
**A.** 0.32 µM

**Q.** And the GI50 [13]?
**A.** 83.2 µM

**Q.** What about the IC50 ([4]; Homo sapiens, KB, 72 h) of the same molecule?
**A.** 0.2 µM

**Q.** And the IC50 ([11]; Homo sapiens, KB)?
**A.** 2.3 µM

**Q.** What about the IC50 ([12]; Homo sapiens, KB) of the same molecule?
**A.** 18 µM

**Q.** For `COc1cc([C@@H]2c3cc4c(cc3[C@@H](Nc3ccc(C(=O)O)cc3)[C@H]3COC(=O)[C@H]23)OCO4)cc(OC)c1O`, which TGI [3] is on record?
**A.** 52.5 µM

**Q.** What about the GI50 [8] of the same molecule?
**A.** 12.9 µM

**Q.** How did the ID50 [2] turn out when `COc1cc([C@@H]2c3cc4c(cc3[C@@H](NCCN3CCOCC3)[C@H]3COC(=O)[C@H]23)OCO4)cc(OC)c1O` was run?
**A.** 50 µM

**Q.** With `COc1cc([C@@H]2c3cc4c(cc3[C@@H](NC3CCN(Cc5ccccc5)CC3)[C@H]3COC(=O)[C@H]23)OCO4)cc(OC)c1O` [listing 2 of 2 here] as the molecule, how does the TGI [3] read?
**A.** 1.48 µM

**Q.** What about the IC50 [4] of the same molecule?
**A.** 0.027 µM

**Q.** And the GI50 [8]?
**A.** 0.174 µM

**Q.** What about the IC50 [11] of the same molecule?
**A.** 0.026 µM

**Q.** And the IC50 [14]?
**A.** 0.027 µM

**Q.** What about the IC50 [12] of the same molecule?
**A.** 0.05 µM
